In ChEMBL document CHEMBL4513216, “Probing the Open Global Health Chemical Diversity Library for Multistage-Active Starting Points for Next-Generation Antimalarials” (ACS Infect Dis, 2020):

Experiment: Toxicity liver stage against HepG2, at 10uM
Format: cell-based
Set-up: test concentration 10 uM, cell line HepG2-A16-CD81EGFP
Conditions: human, HepG2-A16-CD81EGFP cells; read-out: INHIBITION
Procedure, shortened: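 Uninfected HepG2-A16-CD81EGFP cells, 3 × 10^3 per well, 1536-well, plated on prespotted compound at 10 μM final, parasite-free screening media added to match infected plates; puromycin 10 μM positive, DMSO 0.5% negative; run in parallel with 48 h PbLuc assay at 37 °C, 5% CO2; viability by CellTiter-Glo luminescence, normalized to controls.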

Row | Structure (SMILES) | cytotoxicity at 10 µM [%]
1 | Cc1ccc2nc3n(c2c1)[C@@H](CNC(=O)c1ccncc1)COC3 | -3.61
2 | COCCCN(Cc1cc(O)nc2ccccc12)C(=O)NC(C)C | 0.829
3 | CC(C)NC(=O)c1nc(COc2ccc3c(c2)OCO3)no1 | -1.11
4 | Cc1cc(C)n(Cc2ccc(-c3noc(C(=O)NCCCO)n3)cc2)n1 | -1.49
5 | Cc1cccc(NC(=O)C2(n3cnnn3)CCCCC2)n1 | -1.05
6 | CCC(CNC(C)=O)(OC)c1ccccc1 (stereo unspecified) | 1.97
7 | COC[C@]12COC[C@H]1CN(S(=O)(=O)c1cccnc1)C2 | -0.975
8 | CCN1C(=O)CC(c2cnn(C)c2)C12CCN(C(=O)C1CC=CC1)CC2 (stereo unspecified) | 5.13
9 | CC(C)N1c2sc(-c3ccccc3)nc2CC1C(=O)NCCCO (stereo unspecified) | 7.8
10 | O=C(C1CC1)N1CC[C@H]2C(=O)N(c3ccsc3)CCO[C@H]2C1 | 9.85
11 | Cc1nc(COCc2cnc3n2CCN(C(=O)C2CC2)C3C)cs1 (stereo unspecified) | 11.4
12 | Cc1nnc(N2CCCC3(CN(c4cccc(F)c4)CCO3)C2)o1 (stereo unspecified) | 0.777
13 | CCC1=N[C@@]2(CC[C@@H]3CN(S(=O)(=O)CC)C[C@@H]32)C(=O)N1CCOC | -0.211
14 | NC(=O)C1CCN(C(=O)CCn2ccc3ccc(F)cc32)CC1 | -6.83
15 | COCCNC(=O)c1cc2c(s1)CCN2C(=O)c1ccccc1 | -12.9
16 | Cc1nc2cc(C3CCOCC3)nn2c(NCC2COCCO2)c1C (stereo unspecified) | 0.135
17 | CC(=O)N1CCCCC[C@@H]2[C@@H]1[C@H](c1cccc(F)c1)CN2CCC(N)=O | -1.08
18 | COC(=O)[C@H]1CN(C(=O)c2cscn2)C[C@@H]1c1ccc(F)cc1 | -26.3
19 | Cc1cc(CN2CCC(C3Nc4ccccc4S(=O)(=O)N3)CC2)oc1C (stereo unspecified) | 4.22
20 | Cn1nc(C2CN(C(=O)c3cccnc3)C2)c2nccnc21 | -21.7
21 | O=C(CCc1ccccc1)N1CCCC(c2n[nH]c3nccnc23)C1 (stereo unspecified) | 20.9

Row | Structure (SMILES) | cytotoxicity at 10 µM [%]
22 | NC(=O)C1(c2cnccn2)CCCN1Cc1cc2ccccc2o1 (stereo unspecified) | -1.19
23 | COc1ccc(SC(C)C(=O)N2CCC(O)CC2)cc1 (stereo unspecified) | 0.887
24 | Cc1ccc(C(C)NC(=O)CCc2cnn(C)c2)cc1F (stereo unspecified) | -0.348
25 | CC(C)C1CCC(N2CCN(CCS(C)(=O)=O)CC2)CC1 (stereo unspecified) | 7.23
26 | CC1CCCCN1C(=O)c1ccc2c(c1)OCCCO2 (stereo unspecified) | 9.62
27 | CNS(=O)(=O)c1cccc(C(C)NCc2ccncc2)c1 (stereo unspecified) | -2.53
28 | O=C(O)c1ccn(-c2ccccc2NS(=O)(=O)c2cccc(Cl)c2F)n1 | -3.36
29 | Cc1ccc(C2COCCN2C(=O)c2cccc(N(C)C)c2)o1 (stereo unspecified) | 8.99
30 | Cc1cc(C)n(C2CN(CC(=O)N(C)Cc3cnn(C)c3)C2)n1 | -5.85
31 | NC(=O)C(CNC(=O)Cc1ccsc1)Cc1ccc(F)cc1 (stereo unspecified) | 9.21
32 | Cn1cc(CCNC(=O)N2CCCC(Cc3nccn3C)C2)cn1 (stereo unspecified) | -4.52
33 | Cc1cc(C)c(CNC(=O)C2COc3ccccc3C2)c(=O)[nH]1 (stereo unspecified) | -0.102
34 | CNC(=O)CN1CCC(OCC2CCCO2)CC1 (stereo unspecified) | 1.99
35 | CN(CCCc1cc(-c2ccc(F)cc2)n[nH]1)C(=O)CCn1cncn1 | -137
36 | CC1CCN(C(=O)CN2CCC(c3n[nH]c(C4CC4)n3)CC2)CC1 | -0.297
37 | CC(C)CN1Cc2cccc(NC(=O)Cc3ccon3)c2C1 | 4.86
38 | CS(=O)(=O)CCOCCNc1cncc(Br)c1 | 1.83
39 | Cc1cc(CC(=O)NC2CCCN(Cc3ccccc3)C2=O)n[nH]1 (stereo unspecified) | 3.5
40 | O=C(c1cscn1)N1CCN2C[C@H](OCc3cccnc3)C[C@H]2C1 | -7.62
41 | CCCN1CCN(C(=O)c2ccc3nc(C)oc3c2)[C@H]2CS(=O)(=O)C[C@H]21 | -23.2
42 | CN1CCC(N(CCc2ccccc2)C(=O)c2cc[nH]c2)CC1 | -1.14

Row | Structure (SMILES) | cytotoxicity at 10 µM [%]
43 | Cc1ccc(CN(C)C(=O)C(C)n2ccnc2C(C)C)o1 (stereo unspecified) | 5.99
44 | CCCc1nnc2sc(C3CCS(=O)(=O)CC3)nn12 | 1.4
45 | COc1ccc(CN2CCSCC2)c(OC)c1 | 7.94
46 | O=c1cc(N2CCNCC2)cnn1CCc1ccc(F)cc1 | -8.76
47 | Cc1cccc(-n2nc(CC(C)C)nc2CCn2ccc(=O)[nH]c2=O)c1 | -3.7
48 | CCS(=O)(=O)N1CC[C@@H]2[C@@H](CCC(=O)N2CCc2ccccc2)C1 | 0.86
49 | Cc1cccc(-n2nc(CC(C)C)nc2CCCC(N)=O)c1 | 3.4
50 | COc1ccc([C@@H]2CN(Cc3ccncc3)C[C@H]2N(C)C)cc1 | -2.52
51 | Cc1cc(C)c2[nH]c(CN3CCCC(N4CCOCC4)C3)cc(=O)c2c1 (stereo unspecified) | -1.78
52 | COc1ccc(-c2noc(Cn3cc4c(n3)CCC4)n2)c(OC)c1OC | 4.7
53 | c1coc(-c2nc(CNC3CCC4(CCNCC4)CC3)no2)c1 | -15.8
54 | CN(C)C(C(=O)N1CCSCC1)c1ccccc1F (stereo unspecified) | 0.32
55 | Cc1nn(C)c2nc(N(Cc3ccccc3)CC3CCCO3)sc12 (stereo unspecified) | 8.15
56 | COCCN1CCN(C(=O)c2ccc(COC)o2)[C@H]2CS(=O)(=O)C[C@H]21 | -6.15
57 | Cc1nc(CCN(C)C(=O)CN2CCCCCC2)no1 | 5.33
58 | CCC(NC(=O)C(C)(C)C)c1ccccc1C (stereo unspecified) | 2.3
59 | CNCC(=O)N1CCCC(c2cccc(Nc3nc(C)cc(C)n3)n2)C1 (stereo unspecified) | -5.07
60 | Cc1cnccc1CN1C[C@@H](O)[C@H](Oc2cccc(F)c2)C1 | 2.21
61 | Cc1ccccc1-c1cncc(C2CCN(C(C)C)CC2)n1 | 1.2
62 | CC(NC(=O)NCCCn1cncn1)c1ccncc1 (stereo unspecified) | -15.9
63 | Cc1cccc(OCCN2CCN(Cc3cnn(CCO)c3)CC2)c1 | -5.16

Row | Structure (SMILES) | cytotoxicity at 10 µM [%]
64 | CC(C)Cc1noc(CN2CCN(S(C)(=O)=O)CC2)n1 | 5.51
65 | CNS(=O)(=O)c1ccc(C(=O)NCCNc2ncccn2)cc1 | -5.95
66 | CC(C)c1noc(CCC(=O)NCC2CCS(=O)(=O)C2)n1 (stereo unspecified) | 5.7
67 | CN(C)CC1CN(Cc2coc(-c3cccs3)n2)CCO1 (stereo unspecified) | 4.48
68 | CNc1snc(C)c1C(=O)N1CCCC(n2nc(C)cc2C)C1 (stereo unspecified) | -2.74
69 | CCn1cc(NC(=O)NCc2ccc3c(c2)OCCO3)cn1 | -7.71
70 | Cc1ccc(-c2ccccc2CC2CNCCNC2=O)c(C)c1 (stereo unspecified) | -1.18
71 | CCc1ccc(NC(=O)N2Cc3c(CN(C)C)nn(C)c3C2)cc1 | 5.62
72 | COc1cc(N2CCc3ncnc(-c4ccncc4)c3CC2)ncn1 | 9.85
73 | O=C1COC2(CCN(Cc3nccs3)CC2)CN1CC1CC1 | 4.38
74 | Cn1cnc2c(N3CCCC3)nc(C3CCNCC3)cc21 | -9.74
75 | FC1(F)CCNCC12CCN(c1cccnc1)C2 (stereo unspecified) | 5.8
76 | CN(C)S(=O)(=O)N1CC[C@H]2OCC[C@@]2(COc2cccnc2)C1 | 11.2
77 | CCOCC1CN(Cc2ccc(OC)cc2)Cc2nn(CC3CC3)cc21 (stereo unspecified) | 18
78 | CN(C)[C@@H]1CCN(S(=O)(=O)c2cn(C)cn2)[C@H]1Cc1cccnc1 | 9.79
79 | CCCS(=O)(=O)N1CCc2c(COCC)cncc2C1 | 8.76
80 | c1ccc(CCNCC2Cn3nncc3CO2)cc1 (stereo unspecified) | 7.61
81 | CNC(=O)[C@H]1C[C@H]2OCC[C@H]2N(Cc2ccc(F)cc2)C1 | 3.42
